In ChEMBL document CHEMBL2380209, “Synthesis and pharmacological characterization of 4-substituted-2-aminobicyclo[3.1.0]hexane-2,6-dicarboxylates: identification of new potent and selective metabotropic glutamate 2/3 receptor agonists” (J Med Chem, 2013):

Assays:
[1] = biological target: T1, Metabotropic glutamate receptor 3 (Homo sapiens, UniProt Q14832); assay: Agonist activity at human mGlu3 receptor expressed in golden Syrian hamster AV12 cells coexpressing EAAT1 after 20 mins by HTRF assay; assay type: cell-based
[2] = biological target: T2, Metabotropic glutamate receptor 2 (Homo sapiens, UniProt Q14416); assay: Agonist activity at human mGlu2 receptor expressed in golden Syrian hamster AV12 cells coexpressing EAAT1 after 20 mins by HTRF assay; assay type: cell-based
[3] = biological target: T3, Metabotropic glutamate receptor 6 (Homo sapiens, UniProt O15303); assay: Agonist activity at human mGlu6 receptor expressed in golden Syrian hamster AV12 cells coexpressing EAAT1 after 20 mins by FLIPR assay; assay type: cell-based
[4] = biological target: Metabotropic glutamate receptor 8 (Homo sapiens, UniProt O00222); assay: Agonist activity at human mGlu8 receptor expressed in golden Syrian hamster AV12 cells coexpressing EAAT1 after 20 mins by FLIPR assay; assay type: cell-based
[5] = biological target: T2, Metabotropic glutamate receptor 2; assay: Antagonist activity at human mGlu2 receptor expressed in golden Syrian hamster AV12 cells coexpressing EAAT1 assessed as inhibition of forskolin-stimulated cAMP production after 20 mins by HTRF assay; assay type: functional, cell-based
[6] = biological target: T1, Metabotropic glutamate receptor 3; assay: Antagonist activity at human mGlu3 receptor expressed in golden Syrian hamster AV12 cells coexpressing EAAT1 assessed as inhibition of forskolin-stimulated cAMP production after 20 mins by HTRF assay; assay type: functional, cell-based
[7] = biological target: T3, Metabotropic glutamate receptor 6; assay: Agonist activity at human mGlu6 receptor expressed in golden Syrian hamster AV12 cells coexpressing EAAT1 assessed as inhibition of forskolin-stimulated cAMP production after 20 mins by FLIPR assay
[8] = biological target: T3, Metabotropic glutamate receptor 6; assay: Antagonist activity at human mGlu6 receptor expressed in golden Syrian hamster AV12 cells coexpressing EAAT1 assessed as inhibition of forskolin-stimulated cAMP production after 20 mins by FLIPR assay relative to control; assay type: functional, cell-based
[9] = Clearance in Sprague-Dawley rat at 3 mg/kg, iv up to 24 hrs by LC/MS/MS analysis; assay type: ADME, organism-based; design: dose 3 mg/kg, route intravenous; conditions: in vivo
Outline: (§1)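 Fasted male Sprague Dawley rats (~250 g) were dosed with an aqueous solution adjusted to pH 7-7.5 with NaOH, by oral gavage (1, 3, 10 mg/kg) or intravenously (3 mg/kg). Serial jugular-catheter blood samples (11-12 per rat) went into EDTA tubes over 24 h. Plasma was extracted by SPE with an analog internal standard and run on an anion-exchange HPLC column, SRM m/z 204.1 > 77.1. Parameters came from noncompartmental analysis and are reported as means.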

[10] = Cmax in Sprague-Dawley rat at 1 mg/kg, po up to 24 hrs by LC/MS/MS analysis; assay type: ADME, organism-based; design: dose 1 mg/kg, route oral; conditions: in vivo; outline: as §1
[11] = Half life in Sprague-Dawley rat at 3 mg/kg, po by LC/MS/MS analysis; assay type: ADME, organism-based; design: dose 3 mg/kg, route oral; conditions: in vivo; outline: as §1
[12] = Half life in Sprague-Dawley rat at 1 mg/kg, po by LC/MS/MS analysis; assay type: ADME, organism-based; design: dose 1 mg/kg, route oral; conditions: in vivo; outline: as §1
Rattus norvegicus [13] = assay: Neurotoxicity in Sprague-Dawley rat assessed as impairment of motor coordination at 3 to 10 mg/kg, po administered 2 hrs prior to test by rotarod test; assay type: toxicity, organism-based; design: dose 3-10 mg/kg, route oral; conditions: in vivo
Outline: (§2)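 Rats were trained to stay on a 4 rpm rotorod for 1 min, with up to four attempts, and were retested 30-60 min later; failures were excluded. Trained rats (8/group) received oral aqueous solution (3, 10 or 30 mg/kg) or vehicle and were retested 120 min later, scored as seconds on the rotorod. One-way ANOVA with Dunnett's test was run against vehicle.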

[14] = Tmax in Sprague-Dawley rat at 3 mg/kg, iv by LC/MS/MS analysis; assay type: ADME, organism-based; design: dose 3 mg/kg, route intravenous; conditions: in vivo; outline: as §1
[15] = Cmax in Sprague-Dawley rat at 3 mg/kg, po up to 24 hrs by LC/MS/MS analysis; assay type: ADME, organism-based; design: dose 3 mg/kg, route oral; conditions: in vivo; outline: as §1
[16] = Tmax in Sprague-Dawley rat at 3 mg/kg, po by LC/MS/MS analysis; assay type: ADME, organism-based; design: dose 3 mg/kg, route oral; conditions: in vivo; outline: as §1
[17] = AUC (0 to 24 hrs) in Sprague-Dawley rat at 1 mg/kg, po by LC/MS/MS analysis; assay type: ADME, organism-based; design: time < 24 hr, dose 1 mg/kg, route oral; conditions: plasma; outline: as §1
[18] = Tmax in Sprague-Dawley rat at 1 mg/kg, po by LC/MS/MS analysis; assay type: ADME, organism-based; design: dose 1 mg/kg, route oral; conditions: in vivo; outline: as §1
[19] = AUC (0 to 24 hrs) in Sprague-Dawley rat at 3 mg/kg, iv by LC/MS/MS analysis; assay type: ADME, organism-based; design: time < 24 hr, dose 3 mg/kg, route intravenous; conditions: plasma; outline: as §1
[20] = Half life in Sprague-Dawley rat at 3 mg/kg, iv by LC/MS/MS analysis; assay type: ADME, organism-based; design: dose 3 mg/kg, route intravenous; conditions: in vivo; outline: as §1
[21] = Tmax in Sprague-Dawley rat at 10 mg/kg, po by LC/MS/MS analysis; assay type: ADME, organism-based; design: dose 10 mg/kg, route oral; conditions: in vivo; outline: as §1
Rattus norvegicus [22] = assay: Neurotoxicity in Sprague-Dawley rat assessed as impairment of motor coordination at 30 mg/kg, po administered 2 hrs prior to test by rotarod test; assay type: toxicity, organism-based; design: dose 30 mg/kg, route oral; conditions: in vivo; outline: as §2
[23] = Initial plasma concentration in Sprague-Dawley rat at 3 mg/kg, iv by LC/MS/MS analysis; assay type: ADME, organism-based; design: dose 3 mg/kg, route intravenous; outline: as §1
[24] = AUC (0 to 24 hrs) in Sprague-Dawley rat at 3 mg/kg, po by LC/MS/MS analysis; assay type: ADME, organism-based; design: time < 24 hr, dose 3 mg/kg, route oral; conditions: plasma; outline: as §1
[25] = Half life in Sprague-Dawley rat at 10 mg/kg, po by LC/MS/MS analysis; assay type: ADME, organism-based; design: dose 10 mg/kg, route oral; conditions: in vivo; outline: as §1
[26] = Oral bioavailability in Sprague-Dawley rat at 3 mg/kg up to 24 hrs by LC/MS/MS analysis; assay type: ADME, organism-based; conditions: in vivo; outline: as §1
[27] = Cmax in Sprague-Dawley rat at 10 mg/kg, po up to 24 hrs by LC/MS/MS analysis; assay type: ADME, organism-based; design: dose 10 mg/kg, route oral; conditions: in vivo; outline: as §1
[28] = AUC (0 to 24 hrs) in Sprague-Dawley rat at 10 mg/kg, po by LC/MS/MS analysis; assay type: ADME, organism-based; design: time < 24 hr, dose 10 mg/kg, route oral; conditions: plasma; outline: as §1
Rattus norvegicus [29] = assay: Antipsychotic activity in po dosed Sprague-Dawley rat assessed as decrease in PCP-elicited ambulations administered 2 hrs prior to test measured for 60 mins; assay type: functional
[30] = Volume of distribution at steady state in Sprague-Dawley rat at 3 mg/kg, iv up to 24 hrs by LC/MS/MS analysis; assay type: ADME, organism-based; design: dose 3 mg/kg, route intravenous; conditions: in vivo, read-out: Vdss; outline: as §1

T3 sequence (O15303 whole entry): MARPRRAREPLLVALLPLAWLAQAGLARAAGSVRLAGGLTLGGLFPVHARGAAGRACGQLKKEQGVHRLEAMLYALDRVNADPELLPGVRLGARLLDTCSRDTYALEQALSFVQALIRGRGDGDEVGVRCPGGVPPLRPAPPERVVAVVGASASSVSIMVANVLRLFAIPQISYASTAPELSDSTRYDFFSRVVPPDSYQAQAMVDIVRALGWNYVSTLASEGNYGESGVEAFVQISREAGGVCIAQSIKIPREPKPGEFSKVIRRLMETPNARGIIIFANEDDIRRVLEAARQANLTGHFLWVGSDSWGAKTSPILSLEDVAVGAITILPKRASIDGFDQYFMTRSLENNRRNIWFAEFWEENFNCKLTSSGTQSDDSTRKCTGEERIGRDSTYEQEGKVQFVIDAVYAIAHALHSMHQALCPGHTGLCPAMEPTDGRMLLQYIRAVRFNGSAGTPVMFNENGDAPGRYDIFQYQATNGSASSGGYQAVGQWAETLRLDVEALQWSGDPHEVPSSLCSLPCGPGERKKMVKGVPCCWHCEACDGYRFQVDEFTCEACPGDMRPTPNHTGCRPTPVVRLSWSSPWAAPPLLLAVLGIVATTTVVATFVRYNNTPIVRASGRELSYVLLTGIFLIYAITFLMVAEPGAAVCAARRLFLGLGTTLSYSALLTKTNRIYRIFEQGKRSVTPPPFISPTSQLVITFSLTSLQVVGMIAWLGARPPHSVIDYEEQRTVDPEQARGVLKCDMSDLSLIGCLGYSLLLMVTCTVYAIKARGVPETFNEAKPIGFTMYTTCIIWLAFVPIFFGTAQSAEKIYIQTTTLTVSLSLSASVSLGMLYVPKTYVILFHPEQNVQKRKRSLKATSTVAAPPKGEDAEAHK
T1 sequence (Q14832 whole entry): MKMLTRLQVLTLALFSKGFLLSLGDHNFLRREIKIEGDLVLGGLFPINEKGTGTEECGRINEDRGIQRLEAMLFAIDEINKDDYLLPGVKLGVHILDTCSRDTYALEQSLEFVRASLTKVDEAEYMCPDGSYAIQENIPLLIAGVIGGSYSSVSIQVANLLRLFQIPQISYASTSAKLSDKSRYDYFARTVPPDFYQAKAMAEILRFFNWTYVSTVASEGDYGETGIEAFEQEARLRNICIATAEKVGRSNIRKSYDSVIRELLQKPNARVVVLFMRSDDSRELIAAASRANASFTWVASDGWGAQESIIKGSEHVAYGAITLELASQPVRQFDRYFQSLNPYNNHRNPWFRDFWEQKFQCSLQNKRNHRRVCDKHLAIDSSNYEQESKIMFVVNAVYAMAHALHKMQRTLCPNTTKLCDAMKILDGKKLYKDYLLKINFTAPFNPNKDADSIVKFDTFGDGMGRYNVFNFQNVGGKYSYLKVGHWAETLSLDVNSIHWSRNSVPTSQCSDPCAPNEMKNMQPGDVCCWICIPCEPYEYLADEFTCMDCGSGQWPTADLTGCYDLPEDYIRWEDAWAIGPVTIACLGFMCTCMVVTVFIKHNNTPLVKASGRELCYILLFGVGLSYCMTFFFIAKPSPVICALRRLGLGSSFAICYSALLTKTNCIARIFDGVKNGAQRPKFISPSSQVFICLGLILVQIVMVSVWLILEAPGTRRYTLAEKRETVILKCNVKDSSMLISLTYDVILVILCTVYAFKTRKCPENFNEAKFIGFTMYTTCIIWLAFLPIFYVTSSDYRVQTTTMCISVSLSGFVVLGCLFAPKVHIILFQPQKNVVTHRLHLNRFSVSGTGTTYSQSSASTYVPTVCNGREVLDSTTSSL
T2 sequence (Q14416 whole entry): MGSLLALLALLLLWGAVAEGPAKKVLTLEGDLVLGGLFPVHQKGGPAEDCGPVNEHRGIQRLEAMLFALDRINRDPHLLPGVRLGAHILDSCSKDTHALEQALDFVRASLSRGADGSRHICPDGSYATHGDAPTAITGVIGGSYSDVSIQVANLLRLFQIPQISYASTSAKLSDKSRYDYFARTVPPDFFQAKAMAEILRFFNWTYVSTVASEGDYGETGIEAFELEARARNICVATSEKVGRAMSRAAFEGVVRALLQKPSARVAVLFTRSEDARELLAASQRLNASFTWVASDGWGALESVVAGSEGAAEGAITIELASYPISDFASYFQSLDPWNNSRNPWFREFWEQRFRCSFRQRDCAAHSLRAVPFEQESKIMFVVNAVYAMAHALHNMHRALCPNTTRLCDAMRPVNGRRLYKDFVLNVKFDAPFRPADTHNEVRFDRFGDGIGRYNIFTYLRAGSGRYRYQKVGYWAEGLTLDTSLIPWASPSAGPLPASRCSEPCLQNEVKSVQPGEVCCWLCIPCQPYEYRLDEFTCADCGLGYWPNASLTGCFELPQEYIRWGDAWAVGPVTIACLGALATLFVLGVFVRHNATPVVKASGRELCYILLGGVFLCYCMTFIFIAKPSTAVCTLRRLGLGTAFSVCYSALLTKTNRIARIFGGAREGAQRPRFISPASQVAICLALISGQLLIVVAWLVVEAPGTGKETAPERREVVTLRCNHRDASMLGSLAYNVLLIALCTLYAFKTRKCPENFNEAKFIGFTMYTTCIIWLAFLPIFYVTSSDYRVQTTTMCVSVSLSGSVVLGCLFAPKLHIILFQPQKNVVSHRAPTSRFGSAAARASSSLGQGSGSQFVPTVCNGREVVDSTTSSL
Metabotropic glutamate receptor 8, sequence (O00222 whole entry): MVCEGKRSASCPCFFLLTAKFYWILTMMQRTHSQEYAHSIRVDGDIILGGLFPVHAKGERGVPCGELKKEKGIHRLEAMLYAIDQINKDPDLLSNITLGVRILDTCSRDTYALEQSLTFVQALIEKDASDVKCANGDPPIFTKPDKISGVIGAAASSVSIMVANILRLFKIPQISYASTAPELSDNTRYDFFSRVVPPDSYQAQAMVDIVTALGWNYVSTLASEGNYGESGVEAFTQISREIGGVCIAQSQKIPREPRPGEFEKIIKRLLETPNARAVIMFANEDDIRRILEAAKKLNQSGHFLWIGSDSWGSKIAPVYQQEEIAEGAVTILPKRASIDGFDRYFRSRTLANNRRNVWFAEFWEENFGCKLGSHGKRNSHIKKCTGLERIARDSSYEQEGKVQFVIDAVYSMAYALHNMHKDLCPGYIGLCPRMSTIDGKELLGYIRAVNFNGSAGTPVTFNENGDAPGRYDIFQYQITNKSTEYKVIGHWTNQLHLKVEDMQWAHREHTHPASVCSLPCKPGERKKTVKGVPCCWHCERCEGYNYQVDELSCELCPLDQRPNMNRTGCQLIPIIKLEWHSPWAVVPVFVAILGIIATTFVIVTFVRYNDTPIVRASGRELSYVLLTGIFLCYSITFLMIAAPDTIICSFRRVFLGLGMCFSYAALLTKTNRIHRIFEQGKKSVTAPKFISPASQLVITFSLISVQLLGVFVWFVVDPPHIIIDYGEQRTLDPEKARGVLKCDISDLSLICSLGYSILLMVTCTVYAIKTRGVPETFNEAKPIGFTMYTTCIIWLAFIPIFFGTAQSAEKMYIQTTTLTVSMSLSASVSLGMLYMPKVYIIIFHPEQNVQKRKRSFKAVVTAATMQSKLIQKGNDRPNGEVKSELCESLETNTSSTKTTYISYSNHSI

Structure (SMILES): [N-]=[N+]=N[C@@H]1C[C@@](N)(C(=O)O)[C@@H]2[C@@H](C(=O)O)[C@@H]21
- EC50 [1]: 12.3 nM
- EC50 [2]: 8.2 nM
- EC50 [3]: 780 nM
- EC50 [4]: 12400 nM

Structure (SMILES): N[C@@]1(C(=O)O)C[C@@H](Sc2ccccc2)[C@H]2[C@H](C(=O)O)[C@H]21
- IC50 [5]: 7020 nM
- IC50 [6]: 895 nM
- EC50 [3]: 1270 nM
- EC50 [4]: > 25000 nM

Structure (SMILES): N[C@@]1(C(=O)O)C[C@@H](O)[C@H]2[C@H](C(=O)O)[C@H]21
- EC50 [2]: 7.6 nM
- EC50 [3]: 4370 nM
- EC50 [4]: > 25000 nM

Structure (SMILES): [N-]=[N+]=N[C@H]1C[C@@](N)(C(=O)O)[C@@H]2[C@@H](C(=O)O)[C@@H]21
- EC50 [1]: 23.5 nM
- EC50 [7]: 1890 nM
- EC50 [2]: 12.2 nM
- %max [8]: 100%
- EC50 [4]: 12000 nM

Structure (SMILES): C[C@H]1C[C@@](N)(C(=O)O)[C@@H]2[C@@H](C(=O)O)[C@@H]21
- EC50 [1]: 166 nM
- EC50 [2]: 28.6 nM
- EC50 [3]: 9280 nM
- EC50 [4]: > 25000 nM

Structure (SMILES): CC(=O)N[C@H]1C[C@@](N)(C(=O)O)[C@@H]2[C@@H](C(=O)O)[C@@H]21
- EC50 [1]: 193 nM
- EC50 [2]: 257 nM
- EC50 [3]: 709 nM
- EC50 [4]: 4300 nM

Structure (SMILES): C=C1C[C@@](N)(C(=O)O)[C@H]2[C@@H]1[C@@H]2C(=O)O
- EC50 [1]: 15.5 nM
- EC50 [7]: 267 nM
- EC50 [2]: 1.3 nM
- %max [8]: 100%
- EC50 [4]: 1590 nM

Structure (SMILES): N[C@H]1C[C@@](N)(C(=O)O)[C@@H]2[C@@H](C(=O)O)[C@@H]21
- EC50 [1]: 24.9 nM
- EC50 [2]: 21.2 nM
- EC50 [3]: 9370 nM
- EC50 [4]: > 25000 nM

Structure (SMILES): CC(=O)N[C@@H]1C[C@@](N)(C(=O)O)[C@@H]2[C@@H](C(=O)O)[C@@H]21
- IC50 [5]: 4990 nM
- IC50 [6]: 3390 nM
- EC50 [3]: 6690 nM
- EC50 [4]: > 25000 nM

Structure (SMILES): N[C@@]1(C(=O)O)CC[C@H]2[C@H](C(=O)O)[C@H]21
- EC50 [1]: 27.1 nM
- EC50 [3]: 3360 nM
- EC50 [4]: > 25000 nM

Structure (SMILES): N[C@@]1(C(=O)O)C[C@@H](F)[C@H]2[C@H](C(=O)O)[C@H]21
- clearance [9]: 14.8 mL/min/kg
- Cmax [10]: 0.713 µM
- half-life [11]: 3.5 h
- half-life [12]: 2.7 h
- Activity (Rattus norvegicus [13]): Non-toxic
- Tmax [14]: 0 h
- Cmax [15]: 3.94 µM
- Tmax [16]: 1.8 h
- AUC(0-t) at 24 h [17]: 2.79 µM·h
- EC50 [1]: 0.24 nM
- Tmax [18]: 2.5 h
- EC50 [2]: 0.56 nM
- AUC(0-t) at 24 h [19]: 16.7 µM·h
- half-life [20]: 7.3 h
- Tmax [21]: 2 h
- Activity (Rattus norvegicus [22]): Toxic
- C0 [23]: 36.7 µM
- AUC(0-t) at 24 h [24]: 10.7 µM·h
- half-life [25]: 5.9 h
- bioavailability [26]: 64.4%
- Cmax [27]: 7.94 µM
- AUC(0-t) at 24 h [28]: 23.6 µM·h
- Activity (Rattus norvegicus [29]): Dose-dependent effect
- ED50 (Rattus norvegicus [29]): 2.08 mg/kg
- EC50 [3]: 1410 nM
- EC50 [4]: 11500 nM
- Vd [30]: 1.25 L/kg

Structure (SMILES): N[C@@H]1C[C@@](N)(C(=O)O)[C@@H]2[C@@H](C(=O)O)[C@@H]21
- EC50 [1]: 57.1 nM
- EC50 [2]: 47.9 nM
- EC50 [3]: 11800 nM
- EC50 [4]: > 25000 nM

Structure (SMILES): C[C@@H]1C[C@@](N)(C(=O)O)[C@@H]2[C@@H](C(=O)O)[C@@H]21
- IC50 [6]: 3420 nM
- EC50 [2]: 63.6 nM
- EC50 [3]: 7540 nM
- EC50 [4]: > 25000 nM

Structure (SMILES): N[C@@]1(C(=O)O)CC(=O)[C@H]2[C@H](C(=O)O)[C@H]21
- EC50 [1]: 0.11 nM
- EC50 [7]: 1380 nM
- EC50 [2]: 0.16 nM
- %max [8]: 100%
- EC50 [4]: 6530 nM

Structure (SMILES): N[C@@]1(C(=O)O)C[C@H](Sc2ccccc2)[C@H]2[C@H](C(=O)O)[C@H]21
- IC50 [6]: 3370 nM
- EC50 [2]: 1170 nM
- EC50 [3]: 3250 nM
- EC50 [4]: > 25000 nM

Structure (SMILES): N[C@@]1(C(=O)O)C[C@H](O)[C@H]2[C@H](C(=O)O)[C@H]21
- EC50 [7]: 3040 nM
- EC50 [2]: 7.5 nM
- EC50 [4]: > 25000 nM
